# Source: PubChem BioAssay
# APP 5'UTR act – APP 5'UTR luciferase reporter activation; actives 1% (n = 190,000); SH-SY5Y APP 5'UTR luciferase reporter, luminescence; zero percent = DMSO vehicle wells; activation, % at 2 µM; AID 1276;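 active means activation above a set limit, based on mean plus 3 SD of controls, cut at about 140% in these data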
# NF-kB expr up – raises NF-kB expression in human neuronal cells | NF-kB reporter expression; hits give high values | fold change at 12.5 µM | actives 1.6% (n = 190,000); in the data active means fold change above about 3.3
# STAT1 inh – STAT1 signaling inhibition; NIH 3T3 STAT1-luciferase reporter, IFN-gamma, luminescence; inhibition, % at 5.5 µM; actives 0.35% (n = 200,000);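 active means inhibition above a set limit, the mean inhibition across all tested compounds plus 3 SD, cut at about 34% in these data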;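 further: 0% = IFN-gamma with DMSO and 100% = IFN-gamma with 300 µM nifuroxazide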
# STAT1 act – activators of IFN-gamma induced STAT1 signaling; NIH 3T3 STAT1-luciferase reporter, luminescence; 100% = IFN-gamma alone, no compound; activation (% of control), % at 5.5 µM; actives 2.6% (n = 200,000); AID 932;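 active means activation above the screen-wide mean activation plus 3 SD, cut at about 130% in these data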;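 further: raw ratio to IFN-gamma control signal so 100% means no change and 0% no light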
# STAT3 activator – activators of IL-6 induced STAT3 signaling; U3A cells, IL-6 STAT3-luciferase reporter, luminescence; 100% = signal with IL-6 EC80 alone; activation (% of control), % at 5.6 µM; actives 0.91% (n = 190,000); AID 871;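 active means activation above the screen-wide mean of compound activation plus 3 SD, cut at about 130% in these data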;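 further: 0% = background luminescence of wells with medium and substrate only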
#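 Material: STAT1-lacking human U3A cells, STAT3 luciferase reporter | Benchmarks: IL-6-only wells as 100% reference | Probe or stimulus: IL-6 (33 ng/mL) | Timing: Compound 1 h, then IL-6 6 h at 37 °C | Detection: Luminescence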
# STAT3 inh-1 – reduces IL-6 driven STAT3 reporter signal | actives 0.89% (n = 190,000) | U3A cells, IL-6 STAT3-luciferase reporter, luminescence; host cell line lacks STAT1 | inhibition, % at 5.5 µM | AID 862;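 active means inhibition above the mean inhibition across all screened compounds plus 3 SD, cut at about 44% in these data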;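 further: 0% = DMSO only wells and 100% = 100 µM nifuroxazide control wells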
# STAT3 inh-2 – STAT3 inhibition, confirmation assay; shares compounds with STAT3 inh-1; U3A cells, IL-6 STAT3 luciferase reporter, luminescence; cell line lacks STAT1; inhibition, % at 5.7 µM; actives 45% (n = 1,200); AID 1265;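 active means inhibition above the hit cutoff computed for the primary STAT3 screen, cut at about 44% in these data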;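 further: 0% = IL-6 plus DMSO and 100% = IL-6 plus nifuroxazide control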
# NFkB inh 2 – NF-kappaB inhibition in STAT3 inhibitor counter-screen; shares compounds with STAT3 inh-1; HEK293T NF-kB luciferase reporter, TNF-alpha induced; inhibition, % at 5.7 µM; actives 36% (n = 1,200); AID 1308;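 active means inhibition above the mean of solvent-only control wells plus 3 SD, cutoff set per campaign, cut at about 13% in these data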;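 further: 0% = TNF-alpha with DMSO and 100% = TNF-alpha with MG high control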
# STAT1 inh STAT3c – counter-screen for STAT3 inhibitors: STAT1 inhibition; shares compounds with STAT3 inh-1; NIH 3T3 STAT1-luciferase reporter, IFN-gamma induced, luminescence; inhibition, % at 5.7 µM; actives 27% (n = 1,200);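 active means inhibition above the mean plus 3 SD of solvent-only control wells, limit set per screening run, cut at about 16% in these data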;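 further: 0% = DMSO with IFN-gamma and 100% = nifuroxazide control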
# The depositor's hits bear a star; . = no result shown. Only some compounds are listed: those with a hit (about 4.9% of all), similar ones and a draw of the others.
SMILES,APP 5'UTR act,NF-kB expr up,STAT1 inh,STAT1 act,STAT3 activator,STAT3 inh-1,STAT3 inh-2,NFkB inh 2,STAT1 inh STAT3c
COC(=O)c1nn(-c2ccc(-c3ccccc3)cc2)cc1O,156.3*,4.6*,5.4,96.2,42.0,73.7*,34.7,-3.0,-2.2
O=C(c1cc(COc2c(F)cccc2F)on1)N1CCC(c2ccncc2)CC1,-6.6,0.93,24.6,76.5,57.0,52.9*,59.0*,18.3*,19.5*
CCCOc1ccc(-c2nnc(-c3cccs3)o2)cc1,46.4,5.17*,-18.0,116.6,46.4,66.1*,35.7,-4.4,-68.4
Cc1cc(CNC(=O)c2cccc([N+](=O)[O-])c2C)c2ccccc2n1,-16.1,0.92,25.1,75.7,60.2,51.0*,54.1*,14.2*,21.6*
CCCCNC(=O)c1ccc(NS(=O)(=O)c2ccccc2)cc1,10.1,0.96,5.2,95.2,97.4,7.1,.,.,.
Cc1cc(C)cc(N(CC(=O)NC2CCCC2)C(=O)C2(C)CC(=O)N=C3C=CC=CN32)c1 (centres undefined),14.9,1.28,3.1,95.8,97.4,8.3,.,.,.
CCn1c(-c2ccc(N)cc2)nc2ccccc21,-1.3,1.08,-14.9,113.5,106.5,1.5,.,.,.
CN(C(=O)CO/N=C/c1ccc(OC(F)F)cc1)C1CCS(=O)(=O)C1 (centres undefined),1.6,1.23,1.0,97.3,105.2,-2.4,.,.,.
CCOC(=O)COc1ccc(S(=O)(=O)NCc2ccncc2)cc1,.,0.78,25.8,80.0,43.3,70.0*,54.9*,12.3,23.0*
COc1ccc(CCNc2ncnc3sccc23)cc1OC,27.8,0.64,23.5,76.9,29.0,88.9*,88.8*,39.6*,31.4*
CN(C)/C=C1\SC(=S)N(N2C(=O)C3C4C=CC(C4)C3C2=O)C1=O (centres undefined),-4.1,1.2,-1.7,99.8,100.5,3.2,.,.,.
COC(=O)c1ccc(Sc2ccccn2)c([N+](=O)[O-])c1,26.4,1.01,10.0,90.9,89.7,7.5,.,.,.
CC(=O)NC12CC3CC(C1)CC(C(=O)OCC(=O)Nc1ncc(Cl)c(C)c1Cl)(C3)C2,8.9,1.13,-10.4,107.9,98.6,6.0,.,.,.
COc1cccc(CCc2nnc(CCC(=O)N3CCN(Cc4ccccn4)CC3)o2)c1,19.4,.,-2.4,100.5,107.2,-3.0,.,.,.
CCCSc1ccc2nc(-c3ccccc3)cn2c1,97.7,1.17,78.6*,31.1,14.6,103.0*,.,.,.
COc1ccccc1CNC(=O)COC(=O)Cc1ccc(Cl)cc1,7.0,0.95,0.0,100.0,97.2,-0.9,.,.,.
O=C(/C=C/c1c(F)cccc1Cl)Nc1ccncc1,59.8,2.36,-16.4,115.5,102.1,-4.2,.,.,.
COC(=O)Nc1nc(-c2ccccc2)c(C(=O)c2ccc(Cl)cc2)s1,-9.4,1.38,-0.2,100.2,96.1,5.0,.,.,.
CCOc1ccc(S(=O)(=O)NCc2ccccn2)cc1,27.5,0.96,-0.1,100.1,97.2,9.1,.,.,.
CCOC(=O)/C(C#N)=C1\CC2CCC1(C)C2(C)C (centres undefined),-11.4,1.03,-6.4,103.9,99.3,7.1,.,.,.
Cc1ccc(NC(=O)COC(=O)c2ccco2)cc1,14.6,1.05,-5.4,103.0,101.3,2.0,.,.,.
O=c1[nH]c2ccccc2nc1Cc1ccccc1,-18.6,0.91,1.9,98.2,91.8,12.1,.,.,.
CC1C/C(=C/c2ccncc2)C(=O)/C(=C/c2ccncc2)C1 (centres undefined),-95.0,0.23,26.0,75.4,57.5,53.3*,43.7*,-20.4,19.1*
CCOC(=O)CC(NC(=O)c1cc2ccccc2oc1=O)c1cccc([N+](=O)[O-])c1 (centres undefined),-40.1,0.81,-0.5,100.5,100.8,2.7,.,.,.
CC1CCN(C(=S)NCCc2ccccc2)CC1,95.0,3.37*,-26.2,124.1,113.0,-7.0,.,.,.
SMILES,APP 5'UTR act,NF-kB expr up,STAT1 inh,STAT1 act,STAT3 activator,STAT3 inh-1,STAT3 inh-2,NFkB inh 2,STAT1 inh STAT3c
O=C(c1ccco1)N1N=C(c2ccc3nccnc3c2)CC1c1ccccc1 (centres undefined),2.5,0.68,-3.0,102.9,97.7,11.6,.,.,.
Cc1ccc(NC(=O)Cn2c(-c3ccc(F)cc3)cnc2SCC(=O)Nc2c(C)cccc2C)cc1,-9.6,1.08,-10.2,109.1,104.9,-7.1,.,.,.
O=C1C(Cl)=C(NCC2CCCO2)C(=O)N1CCc1ccccc1 (centres undefined),43.2,2.41,-13.6,112.5,106.5,-5.1,.,.,.
Cc1ccsc1/C=C/c1ccc2ccccc2n1,176.8*,4.95*,15.8,85.7,69.1,46.2*,46.0*,20.0*,6.6
O=C(N/N=C/C=C/c1ccccc1[N+](=O)[O-])c1cccs1,8.7,4.24*,-9.7,108.8,93.6,3.6,.,.,.
CN(C)/C=C/C(=O)c1ccc(Cl)cc1Cl,5.6,0.9,-6.5,102.8,106.2,-2.6,.,.,.
CSc1ccccc1C(=O)Nc1ccc2c(c1)OCCO2,11.8,1.42,-4.1,103.7,98.3,0.4,.,.,.
Nc1ccc(OCc2ccccc2)cc1,14.9,1.72,-17.4,115.8,105.0,2.8,.,.,.
O=C(Nc1nc(-c2ccccc2)cs1)c1ccc(N2CCOCC2)c([N+](=O)[O-])c1,-7.7,0.36,15.3,86.1,38.2,71.9*,77.2*,22.9*,16.5*
COc1ccc(-c2cc(=O)c3cc(OC)ccc3o2)cc1,154.6*,5.29*,-24.9,121.8,42.5,72.7*,52.5*,31.2*,-47.3
CCC(=O)Nc1cc2nn(-c3ccc(OC)cc3)nc2cc1C,161.6*,2.23,-35.0,133.4*,67.3,43.7*,40.2,-2.5,-51.4
Cn1c(N)c(C(=O)CSc2nc(N)cc(N)n2)c(=O)n(C)c1=O,-2.5,1,-3.6,104.1,100.5,-0.1,.,.,.
COc1cccc(/C=N/NC(=O)c2cc(-c3cccn3C)n[nH]2)c1,-1.7,1,-0.4,100.4,99.5,5.5,.,.,.
Cc1cccc(-n2ncc3c(NCc4ccccc4)ncnc32)c1,48.1,1.77,-21.0,120.6,106.6,-7.9,.,.,.
Cc1ccc2nc(NC(=O)CSCC(=O)OCC(=O)c3ccccc3)sc2c1,-21.4,0.54,13.3,89.5,58.0,50.9*,56.6*,23.4*,24.3*
